Experimental data taken from publication PMC3514448 (ACS chemical biology, 2012).
pIC50: −log10 of the molar value. Converted amounts (≈) assume the structure as drawn. Read-outs that look alike come from different tables or passages of the source.

Key:
EcFtsZ = EcFtsZ (Escherichia coli, UniProt P0A9A6); format: biochemical; settings: for Inhibition of EcFtsZ GTPase activity with detergent: 0.01% Triton X-100; for Inhibition of EcFtsZ GTPase activity at increasing FtsZ concentrations: increasing protein concentration
EcFtsZ, sequence (P0A9A6 whole entry): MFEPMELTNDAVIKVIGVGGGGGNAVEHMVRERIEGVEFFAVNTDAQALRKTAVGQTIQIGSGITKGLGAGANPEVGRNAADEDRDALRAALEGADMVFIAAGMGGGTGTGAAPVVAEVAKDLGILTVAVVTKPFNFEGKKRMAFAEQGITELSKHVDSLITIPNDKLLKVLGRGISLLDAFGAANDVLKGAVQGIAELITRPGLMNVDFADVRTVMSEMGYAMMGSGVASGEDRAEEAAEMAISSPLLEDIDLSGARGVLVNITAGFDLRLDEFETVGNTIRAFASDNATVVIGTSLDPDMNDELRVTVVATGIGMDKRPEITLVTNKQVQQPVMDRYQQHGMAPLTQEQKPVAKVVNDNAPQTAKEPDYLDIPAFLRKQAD

BsFtsZ [1] = target: T1, BsFtsZ (Bacillus subtilis, UniProt P17865); test: Enzyme-coupled GTPase assay, BsFtsZ; format: biochemical; settings: for Inhibition of BsFtsZ GTPase activity with detergent: 0.01% Triton X-100; for Inhibition of BsFtsZ GTPase activity at increasing FtsZ concentrations: increasing protein concentration; for Inhibition of BsFtsZ GTPase activity: absence of Triton X-100
T1 sequence (P17865 whole entry): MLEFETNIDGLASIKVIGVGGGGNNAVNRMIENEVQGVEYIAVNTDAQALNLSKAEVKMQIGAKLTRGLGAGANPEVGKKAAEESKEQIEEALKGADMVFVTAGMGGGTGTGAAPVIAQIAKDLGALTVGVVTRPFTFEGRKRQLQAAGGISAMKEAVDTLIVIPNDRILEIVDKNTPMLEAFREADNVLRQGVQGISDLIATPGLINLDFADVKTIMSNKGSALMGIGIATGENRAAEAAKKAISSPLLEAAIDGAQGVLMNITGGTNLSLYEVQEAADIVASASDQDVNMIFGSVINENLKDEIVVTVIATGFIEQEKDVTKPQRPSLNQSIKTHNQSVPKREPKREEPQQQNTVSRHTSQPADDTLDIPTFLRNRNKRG

BsFtsZ [2] = target: T1, BsFtsZ; test: Malachite green GTPase assay, BsFtsZ; format: biochemical; settings: concentrations up to 100 μM
B. subtilis strain 168 = test: Antimicrobial activity; format: cell-based, Bacillus subtilis
SaFtsZ = SaFtsZ (Staphylococcus aureus, UniProt P0A031); test: GTPase assay, SaFtsZ; format: biochemical
SaFtsZ, sequence (P0A031 whole entry): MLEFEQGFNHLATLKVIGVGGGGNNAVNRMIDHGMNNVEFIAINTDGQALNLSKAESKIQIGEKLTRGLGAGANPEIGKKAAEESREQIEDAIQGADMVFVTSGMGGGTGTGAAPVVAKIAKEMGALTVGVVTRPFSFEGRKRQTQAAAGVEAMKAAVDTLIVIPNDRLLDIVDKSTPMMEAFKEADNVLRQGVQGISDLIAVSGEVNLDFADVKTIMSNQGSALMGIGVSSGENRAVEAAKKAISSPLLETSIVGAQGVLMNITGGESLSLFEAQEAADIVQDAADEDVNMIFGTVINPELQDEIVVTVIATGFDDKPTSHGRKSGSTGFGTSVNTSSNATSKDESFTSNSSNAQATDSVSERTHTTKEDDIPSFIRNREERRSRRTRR
Procedure, shortened: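 Recombinant S. aureus FtsZ (pET11a, E. coli C41(DE3), IPTG 30 °C 5 h) purified by ammonium sulfate and anion exchange; BCA concentration divided by 0.75. 10 μM FtsZ with inhibitor in DMSO, pH 6.5 MES/Mg(OAc)2/KOAc, preincubated 5 min, then GTP added. Coupled: PK/LDH, PEP, NADH, A340 over time at ~25 °C. Malachite green: 30 °C, EDTA-quenched time points, A630 against phosphate standards.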

FtsZ [3] = settings: cited from earlier work
tubulin = settings: berberine even at high concentration (100 μM); cited from earlier work
FtsZ [4] = test: Malachite green GTPase assay under approximate Merck viriditoxin conditions; format: biochemical; settings: up to 128 μM; 50 mM Tris, 34 mM KCl, 0.75 mM Mg(OAc)2, 2.5 mM CaCl2, 50 μg/mL DEAE-Dextran, 37 °C
[5] = Chemical stability on storage; format: physicochemical; settings: degrades if not stored free of solvent and at low temperature
Dnm1 = target: T2, Dnm1 (Saccharomyces cerevisiae, UniProt P54861); test: GTPase activity of the eukaryotic GTPase Dnm1; format: biochemical
T2 sequence (P54861 1-757): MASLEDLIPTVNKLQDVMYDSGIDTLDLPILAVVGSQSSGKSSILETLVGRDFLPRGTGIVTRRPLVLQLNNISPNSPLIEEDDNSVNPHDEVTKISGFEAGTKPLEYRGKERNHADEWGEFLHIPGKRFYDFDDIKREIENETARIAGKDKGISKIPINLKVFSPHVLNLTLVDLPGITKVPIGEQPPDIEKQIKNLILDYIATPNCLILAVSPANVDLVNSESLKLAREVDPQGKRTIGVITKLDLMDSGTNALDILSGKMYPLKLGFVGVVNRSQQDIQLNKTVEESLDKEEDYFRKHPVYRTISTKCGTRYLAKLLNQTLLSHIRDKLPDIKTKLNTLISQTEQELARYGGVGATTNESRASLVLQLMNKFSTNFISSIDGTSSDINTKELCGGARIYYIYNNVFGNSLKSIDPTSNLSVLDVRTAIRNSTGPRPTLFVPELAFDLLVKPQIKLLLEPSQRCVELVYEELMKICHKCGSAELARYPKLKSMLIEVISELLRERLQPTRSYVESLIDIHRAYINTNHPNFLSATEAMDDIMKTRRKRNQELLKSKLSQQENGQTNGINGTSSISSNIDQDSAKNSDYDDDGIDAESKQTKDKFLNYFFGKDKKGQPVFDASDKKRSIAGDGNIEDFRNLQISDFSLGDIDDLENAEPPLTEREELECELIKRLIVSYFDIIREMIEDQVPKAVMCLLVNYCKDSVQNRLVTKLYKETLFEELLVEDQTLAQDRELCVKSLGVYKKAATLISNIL

[6] = standard conditions, up to 200 μM

Zantrin Z3
Inhibition of EcFtsZ GTPase activity with detergent (EcFtsZ): maintained | Inhibition of EcFtsZ GTPase activity at increasing FtsZ concentrations (EcFtsZ): maintained | pIC50 (EcFtsZ; read-out: IC50 for inhibition of EcFtsZ GTPase activity, no Triton X-100): 4.70 | Inhibition of BsFtsZ GTPase activity with detergent (BsFtsZ [1]): maintained | Inhibition of BsFtsZ GTPase activity at increasing FtsZ concentrations (BsFtsZ [1]): maintained

NC(=O)c1c(F)ccc(OCc2nc3cc(Cl)cnc3s2)c1F [PC190723]
Inhibition of BsFtsZ, malachite green assay (BsFtsZ [2]): no inhibition | MIC (B. subtilis strain 168): 1 µM (≈ 0.356 µg/mL) | Inhibition of BsFtsZ, enzyme-coupled assay (BsFtsZ [1]; concentrations up to 100 μM): no inhibition | Inhibition of SaFtsZ GTPase activity (SaFtsZ): no inhibition | Change of SaFtsZ GTPase activity (SaFtsZ; basal activity ~0.5 GTP/FtsZ/min): dose-dependent and reproducible increase in activity

Oc1ccc(Cl)cc1Cc1cc(Cl)cc(Cc2cc(Cl)ccc2O)c1O [zantrin Z1]
Inhibition of EcFtsZ GTPase activity (EcFtsZ; absence of Triton X-100): exhibited the published activity | Inhibition of BsFtsZ GTPase activity (BsFtsZ [1]): exhibited the published activity

COc1nc2c(=O)[nH]c(N)nc2n1[C@@H]1O[C@H](COP(=O)(O)OP(=O)(O)OP(=O)(O)O)[C@@H](O)[C@H]1O [8-methoxy GTP]
Concentration at which the GTPase activity of FtsZ is inhibited (FtsZ [3]): 15 µM

O=C1C[C@@H](c2ccccc2)Oc2c(Cc3ccccc3O)c(O)c(Cc3ccccc3O)c(O)c21 [Dichamanetin]
Reported activity (FtsZ inhibition) (FtsZ [3]): 12.5 µM

COc1ccc2cc3[n+](cc2c1OC)CCc1cc2c(cc1-3)OCO2 [berberine]
Inhibition of tubulin assembly (tubulin): does not do so

COC(=O)CC1Cc2cc3cc(OC)c(-c4c(OC)cc5cc6c(c(O)c5c4O)C(=O)OC(CC(=O)OC)C6)c(O)c3c(O)c2C(=O)O1 (stereo not shown) [Viriditoxin, viriditoxin]
Inhibition of FtsZ GTPase under Merck conditions (FtsZ [4]): no inhibition | pIC50 (FtsZ [3]; read-out: Reported IC50 (FtsZ)): 5.00 | Chemical stability [5]: chemically unstable | Inhibition of E. coli FtsZ (EcFtsZ; [6]): no inhibition | Inhibition of B. subtilis FtsZ (BsFtsZ [1]; [6]): no inhibition

CC(C)c1c(O)ccc2c1CC[C@H]1C(C)(C)CCC[C@]21C [totarol]
Inhibition of EcFtsZ GTPase activity with detergent (EcFtsZ): vanished | Inhibition of EcFtsZ GTPase activity (EcFtsZ; absence of Triton X-100): reproduce the IC50 | Inhibition of EcFtsZ GTPase activity at increasing FtsZ concentrations (EcFtsZ): decreased nearly to the point of having no effect | Inhibition of BsFtsZ GTPase activity with detergent (BsFtsZ [1]): vanished | Inhibition of BsFtsZ GTPase activity (BsFtsZ [1]): reproduce the IC50 | Inhibition of BsFtsZ GTPase activity at increasing FtsZ concentrations (BsFtsZ [1]): decreased nearly to the point of having no effect | Dnm1 GTPase activity on addition of detergent (Dnm1; 0.01% Triton X-100): completely restored | Effect on Dnm1 GTPase activity (Dnm1; micromolar concentrations, no detergent): significant reduction

C[n+]1cc2c3c(ccc2c2ccc4cc5c(cc4c21)OCO5)OCO3 [sanguinarine]
Inhibition of tubulin assembly (tubulin): inhibit tubulin assembly

O=C1CC(c2ccc(O)cc2)Oc2c(Cc3ccccc3O)c(O)c(Cc3ccccc3O)c(O)c21 (stereo not shown) [4′-hydroxydichamanetin]
Inhibition of EcFtsZ GTPase activity (EcFtsZ): exhibited the published activity | Inhibition of BsFtsZ GTPase activity (BsFtsZ [1]): exhibited the published activity
